NR2E3 ag-1: NR2E3 agonists in two-hybrid cells, primary screen, cell-based, luminescence, CHO-S, Gal4-NCOR/VP16-NR2E3 | Photoreceptor-specific nuclear receptor (Homo sapiens), Q9Y5X4 | AID 602229, 2012 | luciferase | hit rate 0.35% among 360,000 | inhibition of corepressor binding, % at 3.98 µM;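 active = inhibition above the mean of all tested compounds plus 3 SD, cut at about 70% in these data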;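 also: 0% = DMSO with NR2E3 transfected cells and 100% = cells lacking NR2E3 construct; higher means lower luciferase signal from less NR2E3 corepressor binding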
Target sequence (Q9Y5X4 whole entry, looked up, the tested form may be a part): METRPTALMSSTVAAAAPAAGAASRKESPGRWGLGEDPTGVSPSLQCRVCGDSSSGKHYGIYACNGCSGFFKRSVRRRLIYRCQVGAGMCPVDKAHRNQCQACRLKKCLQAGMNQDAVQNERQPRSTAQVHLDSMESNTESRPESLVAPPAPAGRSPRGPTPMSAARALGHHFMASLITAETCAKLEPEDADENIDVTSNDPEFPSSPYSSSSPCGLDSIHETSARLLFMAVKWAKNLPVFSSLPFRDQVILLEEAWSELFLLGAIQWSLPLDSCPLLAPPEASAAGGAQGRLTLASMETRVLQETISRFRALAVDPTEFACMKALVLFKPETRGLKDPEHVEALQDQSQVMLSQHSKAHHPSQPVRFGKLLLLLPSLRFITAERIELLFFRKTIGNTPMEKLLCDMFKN
NR2E3 ag-2: inhibitors of NR2E3-RetCOR corepressor binding, primary screen, NR2E3 agonist project, biochemical, TR-FRET, GST-NR2E3, biotin-RetCOR; Photoreceptor-specific nuclear receptor (Homo sapiens), Q9Y5X4; inhibition of corepressor binding, % at 4.78 µM; hit rate 0.12% among 320,000; AID 2300, 2010; 1536-well;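 active = percent inhibition above the cutoff of mean plus 3 SD of all tested compounds, set per screening campaign, cut at about 20% in these data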;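 also: 0% = DMSO wells and 100% = biotin wells as full block of FRET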
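Test system: GST-NR2E3 and biotin-RetCOR proteins | Quantity: 1.35 nM GST-tagged NR2E3 final | Medium: Tris pH 7.5 | Also added: 7 nM biotin-RetCOR | Dosing: Compound at 4.8 µM, single dose | Timing: 5 h at 4 °C | Detection: Time-resolved FRET | Read-out basis: Percent inhibition | Benchmarks: Biotin wells as high control, 0.6% DMSO wells as low control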
PP1 counter: PP1-alpha phosphatase inhibitors, primary screen, counter-screen for PP5 inhibitor project, biochemical, fluorescence, OMFP substrate, single point. Serine/threonine-protein phosphatase PP1-alpha catalytic subunit (Homo sapiens), P62136. purified PP1alpha. inhibition, % at 6.7 µM. hit rate 0.9% among 320,000. AID 2235, 2010;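 active = inhibition above the mean inhibition of all tested compounds plus 3 SD, computed separately for each screening campaign, cut at about 15% in these data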
PP5 inh: PP5 phosphatase inhibitors, primary screen, biochemical, fluorescence; inhibition, % at 6.7 µM; purified PP5c, OMFP substrate fluorescence; Serine/threonine-protein phosphatase 5 (Homo sapiens), P53041; hit rate 0.18% among 320,000;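 active = inhibition above the campaign's mean inhibition across all tested compounds plus 3 SD, cut at about 9.5% in these data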;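 also: 0% = DMSO only and 100% = 100 µM cantharidin control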
PP1 inh confirm: PP1 phosphatase inhibitors, confirmation, biochemical, fluorescence, OMFP substrate, triplicate | shares compounds with PP1 counter | purified PP1alpha | inhibition, % at 6.7 µM | hit rate 52% among 1,900 | AID 2358, 2010;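 active = mean PP1 inhibition above a set limit taken from the earlier primary screen, cut at about 15% in these data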
PP5 inh counter: PP5 phosphatase inhibition by PP1 hits, confirmation, counter-screen for PP1 inhibitor project, biochemical, fluorescence, triplicate. shares compounds with PP1 counter. purified PP5c, OMFP fluorescence. inhibition, % at 6.7 µM. hit rate 4% among 1,900. AID 2360, 2010;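 active = mean PP5 inhibition over triplicate wells above about 9.5% taken from the earlier PP1 screen, limit read from the data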
Active calls of the source: *; . = no result given. A selection: hits, their analogues and other compounds. The true share with any hit is near 1.3%.

SMILES	NR2E3 ag-1	NR2E3 ag-2	PP1 counter	PP5 inh	PP1 inh confirm	PP5 inh counter
C=CCc1cccc(Cl)c1OCCCNC1CCCC1	5	3	1	-1	.	.
COc1ccc(-c2csc(NC(=O)CCN3C(=O)C4CC=CCC4C3=O)n2)cc1OC (centres undefined)	3	-1	26*	6	-4	-2
C#CCOCCOCCOCCNc1nc(N2CCN(C(=O)[C@H](Cc3ccc(O)cc3)n3cc([C@@H](N)C(C)CC)nn3)CC2)nc(N2CCN(C(=O)[C@H](Cc3cc4ccccc4[nH]3)n3cc([C@@H](N)CC(C)C)nn3)CC2)n1 (some centres undefined)	.	7	20*	2	-17	-1
O=C(CSc1nnc(COc2ccc(F)cc2)o1)N1c2ccccc2CCc2ccccc21	19	0	3	3	.	.
COc1ccc(C(=O)NCCCn2ccnc2)cc1	-1	1	-1	3	.	.
c1ccc(CCCNCCCn2cnc3c(OCc4ccccc4)ncnc32)cc1	15	.	.	.	.	.
CCCCN1C(=O)CCC(C(=O)O)C1c1ccc([N+](=O)[O-])cc1 (centres undefined)	-18	-1	4	-1	.	.
CC1(C(=O)NS(=O)(=O)C2CC2)CCCN(C(=O)c2ccc3ccccc3c2)C1 (centres undefined)	11	.	.	.	.	.
CC1(C(=O)Nc2ccc3[nH]ncc3c2)CCN1C(=O)CCc1ccccc1 (centres undefined)	25	.	.	.	.	.
C#CCOCCOCCOCCNc1nc(N2CCN(C(=O)CCCCCCCCCCNC(=O)Cn3cc(CCCCCN)nn3)CC2)nc(N2CCN(C(=O)CCCCCCCCCCNC(=O)[C@H](CO)n3cc(CCCCCN)nn3)CC2)n1	2	0	35*	0	15	-2
CC1=NN(c2ccc(C(=O)O)cc2)C(=O)/C1=C\c1ccc(OC(=O)c2cccs2)cc1	-32	12	29*	2	18*	-1
CCCCC1=CC2=CC(=O)C(C)(O)C(=O)C2=CO1 (centres undefined)	.	4	19*	1	11	-3
Cc1c(O)cnc2nn(-c3ccccc3)c(=N)n12	-3	.	.	.	.	.
O=C(c1cc(-c2ccco2)on1)N1CCN(C(c2ccccc2)c2ccccc2)CC1	21	-4	19*	3	7	-1
CNC(=S)N/N=C(\C)c1ccc(Cl)c(Cl)c1	-2	1	4	0	.	.
CCCCc1ccc(Nc2nc(CCC)cc(=O)[nH]2)cc1	18	0	18*	8	7	4
OC1C2COC(O2)C2OC(c3ccccc3)OC12 (centres undefined)	13	.	.	.	.	.
CCOC(=O)c1sc(N2C(=O)C(O)=C(C(=O)c3ccco3)C2c2ccc(C)o2)nc1C (centres undefined)	-78	6	23*	3	23*	2
COc1ccc(C(=O)/C=C/Nc2cccc(C)n2)cc1OC	-149	1	35*	0	1	-3
CC(NC(=O)C1CC1)C(c1cccs1)N1CCN(c2ccccc2)CC1 (centres undefined)	-5	-1	47*	0	-3	-5
Cc1ccc(CNC(=O)c2ccc(N3CCC4(CC3)CC(c3cccc(Br)c3)=NO4)c(NC(=O)c3c(Cl)cccc3Cl)c2)cc1	4	3	21*	0	14	-2
COc1ccccc1NS(=O)(=O)c1cccc(-n2c(O)c(C=Nc3ccccc3C(=O)O)c3ccccc3c2=O)c1	-8	1	23*	4	12	1
COc1ccc(-c2cc(C)nc(SCc3cccc(C(=O)O)c3)n2)cc1	-7	0	-1	2	.	.
O=C(CSCc1nc2scc(-c3cccs3)c2c(=O)[nH]1)Nc1ccccn1	-39	2	2	0	.	.
O=C(Cn1c(=O)n(Cc2ccco2)c(=O)c2c3c(sc21)CCCCC3)c1ccccc1	-5	2	25*	3	16*	-1
